Laboratory results taken from publication PMC2156157 (The Journal of Cell Biology, 1999).

What was measured:
Format in all cases: cell-based, human
[1] = test system: apical membrane of airway epithelial cells; conditions: 16HBE14o− cells on transwell filters 7–10 d after confluence, confocal
In short: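 Samples were 16HBE14o− filters (7–10 d post-confluence) or primary nasal cultures (air-liquid interface, 40–50 d). Fixation was 4% paraformaldehyde, 5–20 min, room temperature. Blocking used milk/BSA/Triton (16HBE14o−) or 10–20% goat serum (primary). Primary antisera ran 4–12 h: ezrin 1:300, ZO-1 1:200, EBP50 1:500 or 1:200, YAP65 1:300 or 1:200. Primary cultures also got 70 nM FITC-phalloidin. Texas red/FITC secondaries, XZ confocal imaging.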

EBP50 = assay: coimmunoprecipitation with EBP50 antisera from 16HBE14o− lysates; conditions: 16HBE14o− lysates (wild type or stably expressing GFP chimera), immunoblot
In short: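 16HBE14o− cells were wild type or stable lines expressing GFP-YAP65 or GFP-YAP65 lacking the last four residues (G418 400 µg/ml; ≥2 clones). Cells were lysed in RIPA. Rabbit anti-EBP50, preimmune serum or normal rabbit IgG (2 µg) was prebound to protein A beads. Lysate (~300 µg or ~200 µg) was incubated for 4–12 h at 4°C. Beads washed three times in RIPA; 10% SDS-PAGE; immunoblot with anti-YAP65 or anti-ezrin (1:1,000); 10–20% input.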

c-Yes = conditions: 16HBE14o− on transwell filters, mouse anti–c-Yes (1:100), XZ confocal
In short: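 16HBE14o− clones stably expressing GFP-YAP65 chimeras were selected with G418 and screened by fluorescence and anti-GFP blot. Cells were grown to confluence on transwell filters and fixed in 4% paraformaldehyde. After blocking (milk/BSA/0.1% Triton X-100, 3 h), they were stained with mouse anti-c-Yes (1:100) and fluorescent secondary antiserum, then scanned in XZ by confocal microscopy. At least two independent clones per line were analysed.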

Molecule | localization of endogenous protein [1] | presence in EBP50 immunoprecipitates (EBP50) | c-Yes distribution in cells stably overexpressing the chimera (c-Yes)
EBP50: ERM-binding phosphoprotein 50 kD; two PDZ domains (protein, left off: GST, end not stated, kept) MSADAAAGAPLPRLCCLEKGPNGYGFHLHGEKGKLGQYIRLVEPGSPAEKAGLLAGDRLVEVNGENVEKETHQQVVSRIRAALNAVRLLVVDPETDEQLQKLGVQVREELLRAQEAPGQAEPPAAAEVQGAGNENEPREADKSHPEQRELRPRLCTMKKGPSGYGFNLHSDKSKPGQFIRSVDPDSPAEASGLRAQDRIVEVNGVCMEGKQHGDVVSAIRAGGDETKLLVVDRETDEFFKKCRVIPSQEHLNGPLPVPFTNGEIQKENSREALAEAALESPRPALVRSASSDTSEELNSQDSPPKQDSTAPSSTSSSDPILDFNISLAMAKERAHQKRSSKRAPQMDWSKKNELFSNL | preferentially accumulated at the apical membrane | – | –
GFP-YAP65: GFP fused in-frame with YAP65 (protein, left off: GFP, end not stated, kept) MDPGQQPPPQPAPQGQGQPPSQPPQGQGPPSGPGQPAPAATQAAPQAPPAGHQIVHVRGDSETDLEALFNAVMNPKTANVPQTVPMRLRKLPDSFFKPPEPKSHSRQASTDAGTAGALTPQHVRAHSSPASLQLGAVSPGTLTPTGVVSGPAATPTAQHLRQSSFEIPDDVPLPAGWEMAKTSSGQRYFLNHIDQTTTWQDPRKAMLSQMNVTAPTSPPVQQNMMNSASAMNQRISQSAPVKQPPPLAPQSPQGGVMGGSNSNQQQQMRLQQLQMEKERLRLKQQELLRQVRPQELALRSQLPTLEQDGGTQNPVSSPGMSQELRTMTTNSSDPFLNSGTYHSRDESTDSGLSMSSYSVPRTPDDFLNSVDEMDTGDTINQSTLPSQQNRFPDYLEAIPGTNVDLGTLEGDGMNIEGEELMPSLQEALSSDILNDMESVLAATKLDKESFLTWL | – | present in EBP50 immunoprecipitates | c-Yes was accumulated at the apical membrane
